{"source": "paper PMC4216218", "about": "(Journal of Medicinal Chemistry, 2014)", "key": {"human factor XIa": {"target": "human factor XIa (Homo sapiens, UniProt P03951)", "sequence (P03951 19-387 limits assumed)": "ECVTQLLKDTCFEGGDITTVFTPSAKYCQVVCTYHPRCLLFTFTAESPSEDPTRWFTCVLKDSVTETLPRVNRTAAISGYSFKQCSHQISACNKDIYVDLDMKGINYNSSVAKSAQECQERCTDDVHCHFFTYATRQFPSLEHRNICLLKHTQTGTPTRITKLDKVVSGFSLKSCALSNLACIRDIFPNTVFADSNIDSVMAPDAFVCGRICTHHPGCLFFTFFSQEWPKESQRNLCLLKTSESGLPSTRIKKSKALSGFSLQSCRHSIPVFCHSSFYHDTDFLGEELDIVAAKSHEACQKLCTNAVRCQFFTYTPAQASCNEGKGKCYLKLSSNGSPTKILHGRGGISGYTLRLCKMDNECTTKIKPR", "sequence (P03951 388-625 limits assumed)": "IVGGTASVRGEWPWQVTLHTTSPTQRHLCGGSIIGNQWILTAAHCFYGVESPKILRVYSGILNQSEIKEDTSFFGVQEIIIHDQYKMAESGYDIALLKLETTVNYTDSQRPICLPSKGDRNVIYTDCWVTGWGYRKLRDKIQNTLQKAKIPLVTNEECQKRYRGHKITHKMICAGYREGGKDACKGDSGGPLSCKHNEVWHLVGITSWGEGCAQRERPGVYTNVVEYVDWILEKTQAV", "experiment": "Fluorescence-based binding affinity, intrinsic tryptophan fluorescence", "conditions": "pH 7.4, 37 °C", "summary_of_the_method": "(§1)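 Human plasma factor XI or factor XIa (105 nM) was titrated at 37 °C with aliquots of 200–250 μM aqueous ligand in 50 mM Tris-HCl pH 7.4, 150 mM NaCl, 0.1% PEG8000. Intrinsic tryptophan fluorescence (λEX 280 nm) was followed. ΔF/F0 versus ligand concentration was fitted to a quadratic binding equation for KD and ΔFMAX.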"}, "DEGR-FXIa": {"target": "DEGR-FXIa (Homo sapiens, UniProt P03951)", "sequence (P03951 19-387 limits assumed)": "as the sequence (P03951 19-387 limits assumed) above", "sequence (P03951 388-625 limits assumed)": "as the sequence (P03951 388-625 limits assumed) above", "experiment": "Salt dependence of affinity of DEGR-FXIa", "assay_type": "binding", "summary_of_the_method": "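DEGR-factor XIa (250 nM) was titrated with ligand solutions at 37 °C in 50 mM Tris-HCl pH 7.4, 0.1% PEG8000, at 25, 50, 100 or 150 mM NaCl. Dansyl fluorescence was read at 547 nm (excitation 345 nm), and a quadratic fit gave KD,obs. […] At least two experiments were run.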"}, "factor XI (zymogen)": {"target": "factor XI (zymogen) (Homo sapiens, UniProt P03951)", "sequence (P03951 19-625)": "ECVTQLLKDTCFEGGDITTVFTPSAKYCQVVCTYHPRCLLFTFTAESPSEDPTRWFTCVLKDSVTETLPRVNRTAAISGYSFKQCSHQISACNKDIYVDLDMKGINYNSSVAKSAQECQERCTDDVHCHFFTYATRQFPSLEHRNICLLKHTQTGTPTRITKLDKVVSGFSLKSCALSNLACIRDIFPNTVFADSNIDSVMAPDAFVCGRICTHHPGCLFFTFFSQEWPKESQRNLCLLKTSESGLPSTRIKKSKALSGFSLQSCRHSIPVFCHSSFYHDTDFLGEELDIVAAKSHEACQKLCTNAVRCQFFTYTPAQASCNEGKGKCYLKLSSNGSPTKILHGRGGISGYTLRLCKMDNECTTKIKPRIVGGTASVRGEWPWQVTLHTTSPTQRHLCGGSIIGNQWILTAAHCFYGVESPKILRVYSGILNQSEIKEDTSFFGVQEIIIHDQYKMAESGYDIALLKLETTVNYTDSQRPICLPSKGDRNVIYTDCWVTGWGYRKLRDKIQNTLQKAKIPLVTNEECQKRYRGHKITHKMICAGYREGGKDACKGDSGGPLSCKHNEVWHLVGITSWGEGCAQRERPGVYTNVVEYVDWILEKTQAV", "assay_type": "binding", "conditions": "intrinsic tryptophan fluorescence, pH 7.4, 37 °C", "summary_of_the_method": "as §1"}, "DEGR-factor XIa": {"target": "DEGR-factor XIa (Homo sapiens, UniProt P03951)", "sequence (P03951 19-387 limits assumed)": "as the sequence (P03951 19-387 limits assumed) above", "sequence (P03951 388-625 limits assumed)": "as the sequence (P03951 388-625 limits assumed) above", "experiment": "Fluorescence-based binding affinity, dansyl fluorescence", "conditions": "saturating ligand, λEX 345 nm"}}, "note": "“And” between values parts separate entries of the source, which are not always exact repeats. Identical values can stand only once.", "data": [{"substance": "heparin octasaccharide [H8]", "values": [{"measurement": "Kd", "setting": "human factor XIa", "result": "900 ± 200", "unit": "nM"}, {"measurement": "ΔFMAX", "setting": "human factor XIa", "result": "–68 ± 2%"}, {"measurement": "Z (number of ion-pairs formed)", "setting": "DEGR-FXIa; pH 7.4, 37 °C", "result": "0.64 ± 0.04"}, {"measurement": "intercept of log KD,obs versus log[Na]", "setting": "DEGR-FXIa; pH 7.4, 37 °C", "result": "–5.00 ± 0.04"}, {"measurement": "slope of log KD,obs versus log[Na]", "setting": "DEGR-FXIa; pH 7.4, 37 °C", "result": "0.52 ± 0.03"}, {"measurement": "ΔG0NI (binding energy due to nonionic forces)", "setting": "DEGR-FXIa; pH 7.4, 37 °C", "result": "7.08 kcal/mol and 7.1 ± 0.02 kcal/mol"}, {"measurement": "ΔG0NI (nonionic binding energy contribution to the total)", "setting": "DEGR-FXIa; pH 7.4, 37 °C", "result": 90.5, "unit": "%"}, {"measurement": "ΔG0I (binding energy due to ionic forces)", "setting": "DEGR-FXIa; pH 7.4, I 0.15", "result": 0.75, "unit": "kcal/mol"}, {"measurement": "Kd", "setting": "DEGR-FXIa; read-out: KD,NI (nonionic affinity), dissociation constant at [Na+] = 1 M", "result": "10100 ± 400", "unit": "nM"}, {"measurement": "Kd", "setting": "factor XI (zymogen)", "result": "1800 ± 400", "unit": "nM"}, {"measurement": "blue-shift of emission wavelength of DEGR-FXIa", "setting": "DEGR-factor XIa", "result": "~3", "unit": "nm"}]}]}
